Measured values: ChEMBL document CHEMBL1151718, “Design, synthesis, and biological characterization of a caspase 3/7 selective isatin labeled with 2-[18F]fluoroethylazide” (J Med Chem, 2008)
Activity calls are given as the source filed them. No cut-off for these calls is given here.

Experiments:
Caspase-3 = molecular target: T1, Caspase-3 (Homo sapiens, UniProt P42574); assay: Inhibition of human recombinant caspase 3 assessed as accumulation of 7-amino-4-methylcoumarin substrate
T1 sequence (P42574 whole entry): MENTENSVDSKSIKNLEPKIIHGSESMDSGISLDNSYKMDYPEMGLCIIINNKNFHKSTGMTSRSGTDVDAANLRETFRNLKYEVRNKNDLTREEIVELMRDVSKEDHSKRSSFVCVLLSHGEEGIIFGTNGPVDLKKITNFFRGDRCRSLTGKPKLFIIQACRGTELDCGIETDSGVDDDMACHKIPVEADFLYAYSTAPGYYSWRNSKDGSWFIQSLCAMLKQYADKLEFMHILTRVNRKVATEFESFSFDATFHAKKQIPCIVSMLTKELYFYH
In short: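 Substrates at 10 µM: Ac-DEVD-AMC (caspase 3), Ac-VEID-AMC (caspase 6), Ac-IETD-AMC (caspase 8), added after 10 min preincubation with inhibitor (5 pM–500 µM). Duplicates, two runs; EC50 by nonlinear regression.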

Caspase-7 = molecular target: T2, Caspase-7 (Homo sapiens, UniProt P55210); assay: Inhibition of human recombinant caspase 7 assessed as accumulation of 7-amino-4-methylcoumarin substrate
T2 sequence (P55210 whole entry): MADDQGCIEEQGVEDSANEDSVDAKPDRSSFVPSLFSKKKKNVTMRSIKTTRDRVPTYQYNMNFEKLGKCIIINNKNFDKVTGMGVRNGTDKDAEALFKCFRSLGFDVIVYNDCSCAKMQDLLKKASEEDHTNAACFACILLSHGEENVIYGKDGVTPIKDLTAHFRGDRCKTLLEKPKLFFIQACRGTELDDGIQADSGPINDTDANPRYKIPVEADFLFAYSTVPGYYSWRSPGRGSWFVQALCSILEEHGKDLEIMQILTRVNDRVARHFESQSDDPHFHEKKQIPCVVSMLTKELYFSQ
In short: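 Isatin (5 pM–500 µM, 9 levels) preincubated 10 min, then Ac-DEVD-AMC (10 µM final) added for 30 min. 7-AMC fluorescence read at ex 355/em 460 nm against no-enzyme controls. EC50 by nonlinear regression; duplicates, two runs.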

Caspase-1 = molecular target: T3, Caspase-1 (Homo sapiens, UniProt P29466); assay: Inhibition of human recombinant caspase 1 assessed as accumulation of 7-amino-4-methylcoumarin substrate
T3 sequence (P29466 whole entry): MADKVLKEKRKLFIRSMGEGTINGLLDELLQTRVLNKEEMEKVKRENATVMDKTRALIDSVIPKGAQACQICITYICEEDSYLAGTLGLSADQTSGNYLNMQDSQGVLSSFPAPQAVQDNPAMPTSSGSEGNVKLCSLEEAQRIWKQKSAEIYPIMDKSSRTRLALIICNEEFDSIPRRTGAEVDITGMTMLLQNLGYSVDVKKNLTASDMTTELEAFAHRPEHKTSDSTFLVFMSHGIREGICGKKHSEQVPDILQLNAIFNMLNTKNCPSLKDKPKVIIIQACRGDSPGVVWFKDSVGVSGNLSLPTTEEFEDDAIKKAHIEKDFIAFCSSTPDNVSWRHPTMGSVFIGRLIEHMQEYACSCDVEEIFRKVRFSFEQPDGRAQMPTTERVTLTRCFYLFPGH
In short: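 Recombinant human caspase 1 (0.5 units) at 37 °C in 100 mM HEPES pH 7.4, 0.1% CHAPS, 100 mM NaCl, 5 mM 2-mercaptoethanol, 2 mM EDTA, 10% sucrose, 5% DMSO final. Inhibitor (5 pM–500 µM, 9 concentrations) preincubated 10 min before adding 10 µM Ac-YVAD-AMC for 30 min. 7-AMC fluorescence read at ex 355/em 460 nm against no-enzyme controls. Duplicates, two runs; EC50 by nonlinear regression.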

Caspase-6 = molecular target: T4, Caspase-6 (Homo sapiens, UniProt P55212); assay: Inhibition of human recombinant caspase 6 assessed as accumulation of 7-amino-4-methylcoumarin substrate
T4 sequence (P55212 whole entry): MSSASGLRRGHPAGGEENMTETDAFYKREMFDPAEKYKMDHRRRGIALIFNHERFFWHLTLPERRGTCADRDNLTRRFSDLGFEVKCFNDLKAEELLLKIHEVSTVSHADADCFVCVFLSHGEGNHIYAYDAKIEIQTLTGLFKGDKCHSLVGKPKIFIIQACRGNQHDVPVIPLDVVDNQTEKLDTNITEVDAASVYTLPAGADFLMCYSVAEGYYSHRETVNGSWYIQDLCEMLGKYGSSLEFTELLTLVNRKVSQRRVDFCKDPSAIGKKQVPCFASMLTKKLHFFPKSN
In short: (§1)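 Substrates at 10 µM: Ac-DEVD-AMC (caspase 3), Ac-VEID-AMC (caspase 6), Ac-IETD-AMC (caspase 8), added after 10 min preincubation with inhibitor (5 pM–500 µM). 7-AMC read after 30 min at ex 355/em 460 nm. Duplicates, two runs; EC50 by nonlinear regression.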

Caspase-8 = Caspase-8 (Homo sapiens, UniProt Q14790); assay: Inhibition of human recombinant caspase 8 assessed as accumulation of 7-amino-4-methylcoumarin substrate; in short: as §1
Caspase-8, sequence (Q14790 217-374 limits assumed): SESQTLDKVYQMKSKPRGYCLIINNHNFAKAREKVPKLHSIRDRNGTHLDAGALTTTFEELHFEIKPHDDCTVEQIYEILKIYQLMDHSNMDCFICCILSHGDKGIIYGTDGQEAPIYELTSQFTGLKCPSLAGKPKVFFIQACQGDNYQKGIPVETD
Caspase-8, sequence (Q14790 385-479 limits assumed): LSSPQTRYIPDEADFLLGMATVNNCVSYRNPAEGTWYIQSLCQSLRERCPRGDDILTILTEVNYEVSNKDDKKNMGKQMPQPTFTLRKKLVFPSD

[1] = Chemical stability assessed as half life; format: physicochemical
[2] = Metabolic stability in mouse liver S9 fraction at pH 7.4; format: ADME, subcellular; details: s9, pH 7.4
In short: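 Mouse liver homogenized in 50 mM Tris–150 mM KCl–HCl pH 7.4 and spun at 10000g for 30 min to give S9. Compound (10 µL of 10 mM stock) was incubated with S9 (20 µL of 33.26 mg/mL) and 0.5 mM NADPH in Tris-HCl pH 7.4 (1 mL total), 60 min at 37 °C in air. Stopped with ice-cold acetonitrile and analyzed by gradient reverse-phase HPLC.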

Plasma [3] = assay: Metabolic stability in […] mouse plasma assessed as ratio of peak to total radioactivity present on chromatogram at 3.7 MBq, iv after 15 mins; format: ADME, organism-based; details: in vivo, 0.25 h
In short: (§2)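 [¹⁸F]15 (7.4 MBq) injected iv into non-tumor-bearing C3H/hej mice. Plasma and liver were snap-frozen, extracted with ice-cold acetonitrile (liver homogenized), centrifuged and dried. Extracts were analyzed by reverse-phase C18 radio-HPLC (ammonium formate/methanol:acetonitrile gradient). Percent parent = parent peak relative to total chromatogram radioactivity. Plasma: average of 3 studies per time point; liver: individual results from two samples.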

Liver = assay: Metabolic stability […] mouse liver assessed as ratio of peak to total radioactivity present on chromatogram at 3.7 MBq, iv after 2 mins; format: ADME, organism-based; details: in vivo; in short: as §2
[4] = Increase in drug uptake in mouse RIF1 cells after 60 mins relative to control; format: ADME, cell-based; details: rif-1, 1 h
In short: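 RIF-1 murine fibrosarcoma cells, plated in triplicate 2–3 days ahead, were exposed to CDDP at 100 µM or to vehicle (0.1% DMSO) for 48 h. About 10 µCi/well of the 18F tracer was then taken up for 60 min at 37 °C. Cells were collected, washed, resuspended in PBS and gamma-counted. Decay-corrected counts/min were normalised to mg protein (BCA), and the treated level was compared with the untreated one.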

Plasma [5] = assay: Metabolic stability in […] mouse plasma assessed as ratio of peak to total radioactivity present on chromatogram at 3.7 MBq, iv after 2 mins; format: ADME, organism-based, RIF-1; details: in vivo, in the assay text read “7.4 MBq” for “3.7 MBq”; in short: as §2
Caspase-3 (Mus musculus) = molecular target: T5, Caspase-3 (Mus musculus) (UniProt P70677); assay: Inhibition of caspase 3 in mouse RIF1 cells assessed as disruption of cisplatin-stimulated PARP induction by Western blot; format: cell-based; details: RIF-1
T5 sequence (whole entry): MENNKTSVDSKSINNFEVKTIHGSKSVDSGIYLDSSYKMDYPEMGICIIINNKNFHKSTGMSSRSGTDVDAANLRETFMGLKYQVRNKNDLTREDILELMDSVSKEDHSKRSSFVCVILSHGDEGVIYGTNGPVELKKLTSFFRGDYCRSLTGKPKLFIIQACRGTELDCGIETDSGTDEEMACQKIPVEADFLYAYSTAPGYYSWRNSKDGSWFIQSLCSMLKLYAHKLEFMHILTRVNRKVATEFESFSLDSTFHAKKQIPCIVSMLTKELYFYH
In short: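 RIF-1 murine fibrosarcoma cells were pretreated 15 min with caspase inhibitors (Z-VAD-FMK 100 µM as control), then given cisplatin 100 µM for 48 h. Lysates were made in RIPA with protease/phosphatase inhibitors, and 30 µg protein was run on 4–12% SDS-PAGE and blotted to PVDF. Probed with anti-cleaved PARP (89 kDa fragment) and α-tubulin loading control, detected by ECL.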

[6] = Lipophilicity, log P of the compound; format: physicochemical; details: octanol/water

O=C1C(=O)N(Cc2ccc(F)cc2)c2ccc(S(=O)(=O)N3CCC[C@H]3COCc3cn(CCF)nn3)cc21
EC50 (Caspase-3): 12.6 nM
EC50 (Caspase-7): 18.3 nM
EC50 (Caspase-1): > 5 µM
EC50 (Caspase-6): > 5 µM
EC50 (Caspase-8): > 5 µM

O=C1C(=O)N(Cc2ccc([125I])cc2)c2ccc(S(=O)(=O)N3CCC[C@H]3COc3ccccc3)cc21
half-life [1]: 59.9 days

O=C1C(=O)N(Cc2ccc(F)cc2)c2ccc(S(=O)(=O)N3CCCC3)cc21
Stability [2]: Stable

O=C1C(=O)N(Cc2ccc(F)cc2)c2ccc(S(=O)(=O)N3CCC[C@H]3COc3ccccc3)cc21
EC50 (Caspase-3): 50.5 nM

O=C1C(=O)N(Cc2cn(CC[18F])nn2)c2ccc(S(=O)(=O)N3CCC[C@H]3COc3ccc(F)cc3F)cc21
Activity (Plasma [3]): 61.3%
Activity (Liver): 35.7%
fold change (FC) [4]: 1.5
Activity (Plasma [5]): 86.1%

O=C1C(=O)N(Cc2ccc(I)cc2)c2ccc(S(=O)(=O)N3CCC[C@H]3COc3ccccc3)cc21
Activity (Caspase-3 (Mus musculus)): inactive

O=C1C(=O)N(Cc2ccc(F)cc2)c2ccc(S(=O)(=O)N3CCC[C@H]3COC3CCOCC3)cc21
EC50 (Caspase-3): 10.7 nM

O=C1C(=O)N(Cc2cn(CCF)nn2)c2ccc(S(=O)(=O)N3CCC[C@H]3COc3ccc(F)cc3F)cc21
logP [6]: 1.61
